In data set [1] the target is Sodium-dependent noradrenaline transporter (Homo sapiens) (UniProt P23975). In words: Displacement of [125I] RTI-55 from recombinant human full length NET expressed in MDCK cells at 10 uM after 120 mins by scintillation counting relative to control. It counts as cell-based.
Data set [2] can be described thus: Drug degradation in rat plasma at 1000 ng/ml measured over 240 mins by LC-MS/MS analysis. Type of data set: ADME, cell-free. The note with it: read-out: Drug degradation. In short, it runs like this:
(§1)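 Pooled human plasma (3 donors) or pooled male Sprague-Dawley rat plasma, thawed at 37°C. Spiked to a nominal 1000 ng/mL final (0.2% DMSO, 0.4% acetonitrile final) and incubated at 37°C. Aliquots were snap-frozen at time points over 4 h (n=3 per time point). Quantified by LC-MS against a same-species blank-plasma calibration with a leucine enkephalin internal standard.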

Data set [3] can be described thus: Degradation half life in human plasma at 1000 ng/ml by LC-MS/MS analysis. It counts as ADME, cell-free. In a few lines:
as §1

The target of data set [4] is Cannabinoid receptor 1 (Homo sapiens) (UniProt P21554). In words: Agonist activity at human CB1 receptor.
The target is the same in data set [5]. Kind of data set: Antagonist activity at human CB1 receptor.
Data set [6] can be described thus: Tmax in Sprague-Dawley rat plasma at 27.5 mg/kg, ip by UPLC analysis. It counts as ADME, organism-based. In a few lines: (§2)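 Male Sprague-Dawley rats (250–306 g) got one ip dose of a suspension (10% v/v DMSO, 1% solutol HS-15 in 50 mM PBS, pH 7.4). Terminal cardiac-puncture heparinised plasma and whole brain were sampled over 24 h, n=3 rats per time point. Samples were extracted by protein precipitation and read by UPLC-MS/MS in positive ESI MRM with a diazepam internal standard. Parameters are non-compartmental; the time-averaged B/P comes from AUC0-24h.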

Data set [7] is described as follows: AUC (0 to 24 hrs) in Sprague-Dawley rat plasma at 27.5 mg/kg, ip by UPLC analysis. It counts as ADME, organism-based. Set-up: dose 27.5 mg/kg, time < 24 hr, route intraperitoneal. The note with it: in vivo. In short, it runs like this: as §2
The nature of data set [8]: Tmax in Sprague-Dawley rat brain at 27.5 mg/kg, ip by UPLC analysis. It counts as ADME, organism-based. In short, it runs like this:
as §2

Data set [9] is described as follows: Ratio of drug uptake in Sprague-Dawley rat brain to plasma at 27.5 mg/kg, ip after 1 hr by UPLC analysis. Type of data set: ADME, organism-based. The note with it: read-out: BPR. In a few lines:
as §2

Data set [10] can be described thus: Ratio of drug uptake in Sprague-Dawley rat brain to plasma at 27.5 mg/kg, ip after 24 hrs by UPLC analysis. It counts as ADME, organism-based. The note with it: read-out: BPR. In short, it runs like this: as §2
For data set [11], the system named is Rattus norvegicus. In words: Analgesic activity in Sprague-Dawley rat model of neuropathic pain assessed as reduction in allodynia at 30 mg/kg, ip administered as single dose measured after 90 mins post injection. It counts as functional, organism-based. In short, it runs like this: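 Male Sprague-Dawley rats were tested 14 days after nerve-constriction surgery. Mechanical paw withdrawal threshold was measured with von Frey filaments (0.4–15.1 g) by the up-down method, bounded at 0.2 and 15 g. Rats got a single ip injection with vehicle of 1% DMSO, 10% Solutol HS15 in 0.9% saline. Testing ran at 15–360 min post-injection with Bonferroni comparisons against vehicle.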

A short description of data set [12]: Toxicity in Sprague-Dawley rat model of neuropathic pain assessed as incidence of localized pain rat 30 mg/kg, ip administered as single dose measured up to 15 mins post injection. It counts as organism-based. The note with it: in vivo, 0.25 h.
Data set [13] in a line: Time averaged ratio of drug uptake in Sprague-Dawley rat brain to plasma at 27.5 mg/kg, ip after 24 hrs by UPLC analysis. It counts as ADME, organism-based. The note with it: read-out: BPR. In short, it runs like this:
as §2

For data set [14], the target named is Sodium channel protein type 4 subunit alpha (Homo sapiens) (UniProt P35499). In words: Inhibition of human NaV1.4 expressed in HEK293 cells at 1 uM. It counts as cell-based.

Experimental findings from ChEMBL document CHEMBL4480400, “Development of an N-Acyl Amino Acid That Selectively Inhibits the Glycine Transporter 2 To Produce Analgesia in a Rat Model of Chronic Pain” (J Med Chem, 2019) are described below.

Each structure is given as a SMILES string. Active and inactive are the calls of the source. Where only a bound is given, the exact number is not on record here.

Chain of Cannabinoid receptor 1 (Homo sapiens) (P21554 whole entry): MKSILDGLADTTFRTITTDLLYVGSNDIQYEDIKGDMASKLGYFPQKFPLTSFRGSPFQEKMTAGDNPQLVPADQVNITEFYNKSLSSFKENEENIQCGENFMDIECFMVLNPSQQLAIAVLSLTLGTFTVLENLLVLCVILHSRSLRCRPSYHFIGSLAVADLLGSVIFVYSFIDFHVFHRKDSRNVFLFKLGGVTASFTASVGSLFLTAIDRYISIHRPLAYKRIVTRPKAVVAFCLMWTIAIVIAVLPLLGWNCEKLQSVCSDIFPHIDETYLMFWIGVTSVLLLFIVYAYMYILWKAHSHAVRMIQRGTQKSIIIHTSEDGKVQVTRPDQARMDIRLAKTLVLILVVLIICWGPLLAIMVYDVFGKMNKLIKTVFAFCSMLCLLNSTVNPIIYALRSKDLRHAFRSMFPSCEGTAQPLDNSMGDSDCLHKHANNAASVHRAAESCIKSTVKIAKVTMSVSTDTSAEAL
Chain of Sodium channel protein type 4 subunit alpha (Homo sapiens) (P35499 whole entry, looked up): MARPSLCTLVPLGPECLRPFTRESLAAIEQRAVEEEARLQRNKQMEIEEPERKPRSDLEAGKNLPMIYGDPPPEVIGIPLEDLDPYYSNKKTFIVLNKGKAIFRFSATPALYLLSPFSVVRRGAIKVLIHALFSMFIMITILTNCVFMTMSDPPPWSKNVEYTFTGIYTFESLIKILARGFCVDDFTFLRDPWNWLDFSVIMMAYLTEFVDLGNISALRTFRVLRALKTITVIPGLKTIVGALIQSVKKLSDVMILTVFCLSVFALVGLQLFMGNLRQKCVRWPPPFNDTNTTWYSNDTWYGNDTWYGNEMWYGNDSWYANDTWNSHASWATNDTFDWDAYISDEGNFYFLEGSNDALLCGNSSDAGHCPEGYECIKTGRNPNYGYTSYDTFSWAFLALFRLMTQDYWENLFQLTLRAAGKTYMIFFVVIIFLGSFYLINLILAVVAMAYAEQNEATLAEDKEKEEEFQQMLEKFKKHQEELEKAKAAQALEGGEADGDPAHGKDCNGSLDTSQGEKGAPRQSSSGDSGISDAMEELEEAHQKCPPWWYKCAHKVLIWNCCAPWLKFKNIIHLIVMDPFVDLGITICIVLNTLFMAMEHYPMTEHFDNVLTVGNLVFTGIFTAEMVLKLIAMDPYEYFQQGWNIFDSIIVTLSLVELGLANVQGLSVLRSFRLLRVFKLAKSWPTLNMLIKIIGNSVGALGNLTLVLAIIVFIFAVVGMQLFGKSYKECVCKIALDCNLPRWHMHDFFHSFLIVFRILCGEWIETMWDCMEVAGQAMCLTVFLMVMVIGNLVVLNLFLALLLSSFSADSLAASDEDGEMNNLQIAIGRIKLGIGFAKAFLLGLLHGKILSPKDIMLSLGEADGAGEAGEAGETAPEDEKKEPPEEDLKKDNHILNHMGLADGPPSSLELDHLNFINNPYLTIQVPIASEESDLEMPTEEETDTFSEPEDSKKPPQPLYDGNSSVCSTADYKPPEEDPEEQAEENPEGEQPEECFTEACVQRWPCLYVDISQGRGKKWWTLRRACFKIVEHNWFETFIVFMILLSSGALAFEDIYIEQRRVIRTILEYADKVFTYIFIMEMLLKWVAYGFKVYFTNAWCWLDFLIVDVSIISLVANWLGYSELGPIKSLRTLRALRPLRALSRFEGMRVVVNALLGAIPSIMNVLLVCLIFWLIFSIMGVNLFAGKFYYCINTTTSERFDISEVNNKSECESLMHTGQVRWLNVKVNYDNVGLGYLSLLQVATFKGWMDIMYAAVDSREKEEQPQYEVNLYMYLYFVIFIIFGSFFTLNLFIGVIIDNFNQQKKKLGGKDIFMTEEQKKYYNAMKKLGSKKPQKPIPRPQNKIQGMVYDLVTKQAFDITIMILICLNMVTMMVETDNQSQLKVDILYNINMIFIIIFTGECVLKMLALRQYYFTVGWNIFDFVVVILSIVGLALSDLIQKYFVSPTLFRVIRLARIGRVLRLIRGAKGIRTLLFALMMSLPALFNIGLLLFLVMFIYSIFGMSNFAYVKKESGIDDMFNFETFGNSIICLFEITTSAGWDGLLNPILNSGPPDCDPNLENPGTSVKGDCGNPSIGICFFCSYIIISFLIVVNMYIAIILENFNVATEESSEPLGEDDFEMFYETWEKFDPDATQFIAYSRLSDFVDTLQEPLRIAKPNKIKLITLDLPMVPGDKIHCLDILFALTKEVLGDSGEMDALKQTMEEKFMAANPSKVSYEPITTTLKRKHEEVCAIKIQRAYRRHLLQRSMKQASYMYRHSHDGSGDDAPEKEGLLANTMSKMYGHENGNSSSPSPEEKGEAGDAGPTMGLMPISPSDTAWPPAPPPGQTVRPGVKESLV
Chain of Sodium-dependent noradrenaline transporter (Homo sapiens) (P23975 whole entry): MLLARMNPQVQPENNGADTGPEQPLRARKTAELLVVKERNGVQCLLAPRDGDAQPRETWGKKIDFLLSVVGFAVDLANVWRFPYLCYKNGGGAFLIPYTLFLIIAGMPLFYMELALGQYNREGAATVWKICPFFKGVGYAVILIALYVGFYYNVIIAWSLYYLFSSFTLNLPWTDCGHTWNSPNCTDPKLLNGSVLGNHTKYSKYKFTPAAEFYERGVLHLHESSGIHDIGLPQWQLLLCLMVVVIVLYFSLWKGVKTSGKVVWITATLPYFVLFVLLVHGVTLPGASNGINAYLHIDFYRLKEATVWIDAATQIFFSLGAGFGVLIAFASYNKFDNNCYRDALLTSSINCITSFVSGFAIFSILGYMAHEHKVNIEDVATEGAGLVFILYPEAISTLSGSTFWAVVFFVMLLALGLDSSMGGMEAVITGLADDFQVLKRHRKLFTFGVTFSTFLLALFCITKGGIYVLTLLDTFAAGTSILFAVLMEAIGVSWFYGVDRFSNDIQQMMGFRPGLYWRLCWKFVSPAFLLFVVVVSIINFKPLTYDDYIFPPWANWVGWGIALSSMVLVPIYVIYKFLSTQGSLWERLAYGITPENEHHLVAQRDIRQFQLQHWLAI

The inhibition is how much of the control response was suppressed. In general, Tmax refers to the time at which the peak concentration occurs. By AUC is commonly meant the area under the concentration-time curve, a measure of exposure. A high value points to high exposure. On to `CCCCCCCC/C=C\CCCCCCCC(=O)N[C@H](CCCCN)C(=O)O.Cl`, for which, in data set [1], the inhibition is over 50%. In data set [2], the metabolised at 4 h, 1000 ng/ml was under 15%. Besides, the t1/2 in [3] is over 17.03 h. For the same compound, in data set [4], the outcome was inactive. For the same compound, the inhibition entry in data set [5] and in data set [14] was “inactive” each time. Moreover, the time of peak concentration (Tmax) in data set [6] came to 1 h; in data set [8] it was 24 h. The compound also registered an area under the curve (AUC) in data set [7] of 122.473 µg·h/mL. Further, in data set [9], the Kp at 1 h was determined as 0.08. The Kp at 24 h in data set [10] came out at 1.1; in data set [13] it was 0.31. In addition, the outcome in [11] was Active. For the same compound, the Activity entry in data set [12] was “Toxic”.
